Screens: PubChem, several laboratories
Compounds with a hit are over-represented: about 2% of the library has one in this group of screens.
ATG4B inh – blocks human ATG4B protease cleavage of LC3 substrate; Q9Y4P1; ATG4B cleavage of LC3-PLA2, NBD-HPC fluorescence, 1 h; inhibition, % at 8.33 µM; actives 0.51% (n = 340,000); AID 504462; in the data active = inhibition above about 40%
CSN inh – inhibitors of human CSN-mediated cullin deneddylation; actives 0.38% (n = 360,000); AID 651999; Purified CSN, SCF-Nedd8-OG deneddylation, fluorescence polarization; Q92905; inhibition, % at 12.5 µM;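 active = pattern-corrected inhibition above about 35%, with an unprinted fluorescence ratio check between 0.5 and 1.5, limit read from the data, passing the limit was not always enough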;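 note: 0% = enzyme with substrate and 100% = substrate without enzyme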
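Test system: Human Csn5 produced in HEK293T cells | Compound: 12.5 µM single point | Times: 90 min, room temperature | Signal: Fluorescence polarization readout | Read-out basis: % inhibition of substrate cleavage by Csn5 | Controls: no-enzyme wells high, enzyme-with-substrate wells low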
SENP1 FRET inh – SENP1 (human) catalytic domain inhibition; AID 624204; recombinant SENP1 catalytic domain, CyPet-SUMO1-YPet FRET cleavage; inhibition, % at 10 µM; actives 0.21% (n = 360,000); Q9P0U3;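 active = inhibition at least 30% at 10 µM, raw YFP signal under a set limit, fluorescence ratio 0.5 to 1.5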;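 note: 0% = enzyme with DMSO and 100% = no enzyme wells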
Target sequence (Q9P0U3 419-644 limits assumed): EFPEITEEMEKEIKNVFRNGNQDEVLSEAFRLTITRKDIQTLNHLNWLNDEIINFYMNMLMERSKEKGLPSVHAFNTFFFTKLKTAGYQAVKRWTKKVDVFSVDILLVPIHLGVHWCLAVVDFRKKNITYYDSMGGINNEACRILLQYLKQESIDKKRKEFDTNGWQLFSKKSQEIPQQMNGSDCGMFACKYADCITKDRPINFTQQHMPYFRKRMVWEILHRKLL
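Test system: hSENP1 catalytic domain, recombinant; Amount: 20 pM final SENP1 enzyme; Medium: Tris pH 8 buffer plus EDTA, NaCl, BME, BSA, NP40, catalase; Schedule: 50 min enzyme reaction, room temperature, light-protected; Technique: FRET fluorescence in CFP and YFP emission channels; Controls: no-enzyme wells low, DMSO-plus-enzyme wells high control.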
TPT1 inhibitor – C. albicans TPT1 enzyme inhibition | recombinant caTPT1, FP RNA substrate dephosphorylation | inhibition, % at 5 µM | actives 0.81% (n = 300,000);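 active = inhibition above the mean of all tested compounds plus 3 SD, set per screening campaign, cut at about 24% in these data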;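 note: plate controls were DMSO alone for no effect and ferristatin control at 100 nM for full effect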
Rpn11 inh – Rpn11 (human) deubiquitinase inhibition | human 26S proteasome, Ub4-pepOG fluorescence polarization; 20S core pre-blocked with epoxomicin | inhibition, % at 20 µM | actives 0.59% (n = 360,000) | AID 588493;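 active = inhibition at 20 µM, scaled to each plate's controls, above about 33%, limit read from the data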
HNF4A DNA FP – change in binding of human HNF4 alpha to DNA. P41235. HNF4a-FITC DNA binding, fluorescence polarization, 1 h. activity change, % at 10 µM. actives 0.3% (n = 360,000). AID 1224865; in the data active = activity change above about 30%, passing the limit was not always enough
ATG4B confirm – confirmation of human ATG4B inhibitors; shares compounds with ATG4B inh; ATG4B protease fluorescent substrate cleavage assay; inhibition, % at 8.33 µM; actives 92% (n = 320); AID 504757; in the data active = inhibition above about 39%
PLA2 counter – counter-screen for ATG4B inhibitors: human phospholipase A2; inhibition, % at 8.33 µM; actives 66% (n = 1,600); AID 588402; purified PLA2, NBD-C6-HPC fluorescence, 45 min; shares compounds with ATG4B inh; in the data active = inhibition above about 50%
Target sequence (P04054 whole entry, looked up): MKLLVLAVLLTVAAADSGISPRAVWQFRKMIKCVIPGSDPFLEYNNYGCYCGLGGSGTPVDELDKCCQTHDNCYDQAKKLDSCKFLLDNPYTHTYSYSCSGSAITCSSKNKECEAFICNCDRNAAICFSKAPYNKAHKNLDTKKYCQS
* hit, by the source's call.

Screening CC(C)(C)NC(=O)Cn1c(SCC(N)=O)nc2ccccc21 returned ATG4B inh -8, CSN inh 1, SENP1 FRET inh 1, TPT1 inhibitor -1, Rpn11 inh 9 and HNF4A DNA FP 1.
For Cc1ccc(S(=O)(=O)N(CC(=O)Nc2cccc([N+](=O)[O-])c2)C2CCCCC2)cc1 the results were ATG4B inh 45*, CSN inh 1, SENP1 FRET inh 0, TPT1 inhibitor 6, Rpn11 inh -3, HNF4A DNA FP 1 and PLA2 counter 51*.
Screening N#CCOC(=O)[C@H](Cc1c[nH]c2ccccc12)NS(=O)(=O)c1ccc(Cl)cc1 returned ATG4B inh 57*, CSN inh 7, SENP1 FRET inh -2, TPT1 inhibitor 0, Rpn11 inh -9, HNF4A DNA FP -4 and PLA2 counter 67*.
Screening Cc1sc(NC(=O)C2C3CCC(O3)C2C(=O)O)nc1-c1ccc(CC(C)C)cc1 (stereo not given) returned ATG4B inh 56*, CSN inh -13, SENP1 FRET inh 1, TPT1 inhibitor 1, Rpn11 inh -4, HNF4A DNA FP 1 and PLA2 counter 69*.
For N=C1/C(=C/c2cccs2)C(=O)N=C2SN=C(SCc3ccccc3)N12 the results were ATG4B inh 50*, CSN inh 5, SENP1 FRET inh 1, TPT1 inhibitor 8, Rpn11 inh -6, HNF4A DNA FP 0 and PLA2 counter 62*.
`CC1(c2cccc3ccccc23)NC(=O)N(CC(=O)NC2CCS(=O)(=O)C2)C1=O` (stereo not given) gave ATG4B inh -1, CSN inh 7, SENP1 FRET inh 3, TPT1 inhibitor 1, Rpn11 inh 2 and HNF4A DNA FP -2.
O=C(NC(=S)NCCC1=CCCCC1)c1ccc(Br)o1 was read as ATG4B inh 40*, CSN inh -9, SENP1 FRET inh 3, TPT1 inhibitor 1, Rpn11 inh -4, HNF4A DNA FP 2, ATG4B confirm 62* and PLA2 counter 36.
COc1ccc(N2CCN(CC(=O)NCc3ccccc3)CC2)cc1 was read as ATG4B inh -1, CSN inh -2, SENP1 FRET inh 2, TPT1 inhibitor -3, Rpn11 inh 3 and HNF4A DNA FP 0.
Screening O=C(O)c1ccc(/C=C2/SC(=S)N(Cc3ccccc3)C2=O)cc1 returned ATG4B inh 4, CSN inh 5, SENP1 FRET inh 2, Rpn11 inh 0 and HNF4A DNA FP -4.
For Nc1cc([N+](=O)[O-])ccc1N1C(=O)CCCC1=O the results were ATG4B inh -11, CSN inh 4, SENP1 FRET inh -1, TPT1 inhibitor 1, Rpn11 inh -2 and HNF4A DNA FP -5.
For COc1cccc(NC(=O)C2(C)CCCN2C(=O)C(C)C)c1OC (stereo not given) the results were CSN inh 1, SENP1 FRET inh 5, Rpn11 inh -1 and HNF4A DNA FP 9.
`COc1ccc(NC(=O)CCCN2C(=O)/C(=C\c3ccco3)SC2=S)cc1` gave ATG4B inh 31, CSN inh 1, SENP1 FRET inh 0, TPT1 inhibitor 11, Rpn11 inh 14 and HNF4A DNA FP 11.
S=c1[nH]ncn1/N=C/c1ccc(Br)cc1 was read as ATG4B inh 15, CSN inh 3, SENP1 FRET inh -2, TPT1 inhibitor -4, Rpn11 inh -1 and HNF4A DNA FP 0.
Screening O=C1C(Cl)=C(Nc2ccccc2O)C(=O)N1c1ccccc1 returned ATG4B inh -10, CSN inh 10, SENP1 FRET inh 8, TPT1 inhibitor 4 and HNF4A DNA FP 1.
CCCCN(C)CC(O)Cn1cc(/C=C/C(=O)c2ccc(OCC)cc2)c2ccccc21 (stereo not given) was read as TPT1 inhibitor 17.
Screening Cc1ccc(OCc2nnc(SCC(=O)c3cccs3)n2-c2ccccc2)cc1C returned ATG4B inh 62*, CSN inh -2, SENP1 FRET inh 1, TPT1 inhibitor -3, Rpn11 inh 3, HNF4A DNA FP -2 and PLA2 counter 78*.
For COc1c(C)cc(Br)cc1C(=O)Nc1ccc(C)cc1[N+](=O)[O-] the results were ATG4B inh 42*, CSN inh -11, SENP1 FRET inh -13, TPT1 inhibitor 1, Rpn11 inh -5, HNF4A DNA FP 1 and PLA2 counter -19.
For CCN(CC)c1ccc(C(=C2C=CC(=[N+](CC)CC)C=C2)c2ccc(N(CC)CC)cc2)cc1 the results were ATG4B inh 58*, CSN inh -2, SENP1 FRET inh -4, Rpn11 inh 3, HNF4A DNA FP 1 and PLA2 counter 52*.
Screening Cc1ccsc1CN1CC(=O)N(c2c(C)cccc2C)C1=S returned ATG4B inh 85*, CSN inh -2, SENP1 FRET inh 1, TPT1 inhibitor -3, Rpn11 inh 5, HNF4A DNA FP 0 and PLA2 counter 93*.
For Cc1ccc(C)c(N2CCN(C(=O)CCn3c(=S)[nH]c4cc5c(cc4c3=O)OCO5)CC2)c1 the results were ATG4B inh 51*, CSN inh -1, SENP1 FRET inh 2, TPT1 inhibitor 0, Rpn11 inh 0, HNF4A DNA FP 2 and PLA2 counter 50*.
Cc1cccc(NC(=O)CSc2nnc(-c3cc(C)n(-c4ccccc4)c3C)o2)c1C was read as ATG4B inh 41*, CSN inh 2, SENP1 FRET inh 1, TPT1 inhibitor -2, Rpn11 inh 0, HNF4A DNA FP 0 and PLA2 counter 56*.
For CNC(=O)c1ccsc1NC(=O)CS(=O)(=O)c1ccc(F)cc1 the results were CSN inh -1, SENP1 FRET inh 0, Rpn11 inh -2 and HNF4A DNA FP 0.
For Cc1ccc(-c2cc(-c3ccccc3C)[nH]n2)c(O)c1 the results were ATG4B inh 57*, CSN inh 0, SENP1 FRET inh 1, TPT1 inhibitor -3, Rpn11 inh -3, HNF4A DNA FP 0 and PLA2 counter 74*.
`CC1=CC(=O)C(C(C)=Nc2ccccc2[N+](=O)[O-])C(=O)O1` (stereo not given) gave ATG4B inh -4, CSN inh -5, SENP1 FRET inh 0, Rpn11 inh 0 and HNF4A DNA FP -2.
Screening COc1ccc(-c2csc(NC(=O)c3ccccc3NS(=O)(=O)c3ccc(C)cc3)n2)cc1 returned ATG4B inh 74*, CSN inh 1, SENP1 FRET inh -1, TPT1 inhibitor -1, Rpn11 inh 8, HNF4A DNA FP -5 and PLA2 counter 68*.
